Assay results as given in ChEMBL document CHEMBL1157912, “Impact of nature and length of linker incorporated in agonists on toll-like receptor 9-mediated immune responses” (J Med Chem, 2010).

Columns and labels:
[1] = target: T1, Toll-like receptor 9 (Homo sapiens) (UniProt Q9NR96); assay: Induction of TLR9-mediated immune stimulation in human PBMC assessed as RANTES production at 10 ug/ml after 24 hrs by luminex multiplex assay (RVb = 0.05 +/- 0.04 ng/ml)
T1 sequence (whole entry): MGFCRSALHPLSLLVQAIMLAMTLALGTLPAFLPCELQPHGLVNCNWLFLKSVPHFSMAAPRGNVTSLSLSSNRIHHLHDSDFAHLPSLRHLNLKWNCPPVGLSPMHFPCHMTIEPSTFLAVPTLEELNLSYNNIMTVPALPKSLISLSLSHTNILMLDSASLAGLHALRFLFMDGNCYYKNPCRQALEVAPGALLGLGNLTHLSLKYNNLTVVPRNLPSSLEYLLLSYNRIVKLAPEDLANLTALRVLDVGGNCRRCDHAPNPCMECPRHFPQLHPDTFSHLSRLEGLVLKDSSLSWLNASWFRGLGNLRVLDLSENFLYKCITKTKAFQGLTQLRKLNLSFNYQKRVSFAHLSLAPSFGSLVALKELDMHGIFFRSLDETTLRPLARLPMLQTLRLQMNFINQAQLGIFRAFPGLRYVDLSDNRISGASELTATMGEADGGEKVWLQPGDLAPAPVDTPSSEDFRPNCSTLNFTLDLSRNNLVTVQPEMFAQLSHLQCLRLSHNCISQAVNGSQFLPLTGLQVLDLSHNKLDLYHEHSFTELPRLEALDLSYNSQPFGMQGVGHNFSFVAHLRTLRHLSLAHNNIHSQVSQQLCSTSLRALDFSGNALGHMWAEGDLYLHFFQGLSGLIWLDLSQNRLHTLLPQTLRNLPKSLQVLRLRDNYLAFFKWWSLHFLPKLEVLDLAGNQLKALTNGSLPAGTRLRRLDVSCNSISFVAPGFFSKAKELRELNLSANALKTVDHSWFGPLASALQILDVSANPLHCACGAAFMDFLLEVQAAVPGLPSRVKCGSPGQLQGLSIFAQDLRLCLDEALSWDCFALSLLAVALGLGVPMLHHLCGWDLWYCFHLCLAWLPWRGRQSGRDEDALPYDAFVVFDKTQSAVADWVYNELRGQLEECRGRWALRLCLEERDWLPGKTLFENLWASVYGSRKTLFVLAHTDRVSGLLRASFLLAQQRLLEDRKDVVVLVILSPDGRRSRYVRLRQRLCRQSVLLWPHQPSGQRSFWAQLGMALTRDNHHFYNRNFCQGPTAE

[2] = target: T1, Toll-like receptor 9 (Homo sapiens); assay: Induction of TLR9-mediated immune stimulation in human PBMC assessed as MCP1 production at 2 ug/ml after 24 hrs by luminex multiplex assay (RVb = 0.08 +/- 0.02 ng/ml)
[3] = target: T1, Toll-like receptor 9 (Homo sapiens); assay: Induction of TLR9-mediated immune stimulation in human PBMC assessed as IL2R production at 2 ug/ml after 24 hrs by luminex multiplex assay (RVb = 0.02 +/- 0.01 ng/ml)
[4] = target: T2, Toll-like receptor 9 (Mus musculus) (UniProt Q9EQU3); assay: Activation of mouse TLR9 expressed in HEK293 cells assessed as induction of NF-kappaB activity after 18 hrs by SEAP assay; type: cell-based
T2 sequence (whole entry): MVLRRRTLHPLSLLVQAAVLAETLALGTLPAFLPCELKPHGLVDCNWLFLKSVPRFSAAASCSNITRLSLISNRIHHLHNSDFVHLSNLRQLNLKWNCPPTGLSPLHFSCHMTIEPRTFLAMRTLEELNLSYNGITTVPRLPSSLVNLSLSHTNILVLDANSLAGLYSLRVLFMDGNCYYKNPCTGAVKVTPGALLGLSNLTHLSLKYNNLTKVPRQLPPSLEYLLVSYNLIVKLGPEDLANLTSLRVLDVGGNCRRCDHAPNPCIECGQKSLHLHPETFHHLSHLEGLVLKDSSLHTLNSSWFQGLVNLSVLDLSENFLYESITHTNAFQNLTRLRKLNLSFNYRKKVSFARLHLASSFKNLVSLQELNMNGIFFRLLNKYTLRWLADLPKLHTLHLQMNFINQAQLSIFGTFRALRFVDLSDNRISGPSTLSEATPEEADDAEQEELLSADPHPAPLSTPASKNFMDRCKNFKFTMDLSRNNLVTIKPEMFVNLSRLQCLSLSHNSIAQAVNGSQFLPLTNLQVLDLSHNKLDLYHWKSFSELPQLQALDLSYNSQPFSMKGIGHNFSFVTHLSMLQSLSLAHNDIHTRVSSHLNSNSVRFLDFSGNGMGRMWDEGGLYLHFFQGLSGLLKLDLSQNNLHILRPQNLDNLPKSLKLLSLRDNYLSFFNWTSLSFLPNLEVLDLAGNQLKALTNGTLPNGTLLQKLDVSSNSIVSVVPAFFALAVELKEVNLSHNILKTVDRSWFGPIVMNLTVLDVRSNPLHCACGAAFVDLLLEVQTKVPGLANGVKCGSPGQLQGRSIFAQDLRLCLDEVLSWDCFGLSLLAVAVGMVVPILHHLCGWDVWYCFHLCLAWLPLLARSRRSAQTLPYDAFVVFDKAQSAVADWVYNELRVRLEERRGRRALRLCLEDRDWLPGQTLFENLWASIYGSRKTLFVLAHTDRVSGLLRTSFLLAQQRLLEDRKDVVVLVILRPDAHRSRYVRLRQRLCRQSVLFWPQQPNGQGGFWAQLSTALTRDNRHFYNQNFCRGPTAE
In short: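 HEK293 cells stably expressing mouse TLR9 were grown in DMEM with 10% heat-inactivated FBS. At 80% confluence they were transiently transfected with a SEAP reporter plasmid (100 ng/well, lipofectamine) for 6 h. Medium was then replaced and agonists were added for 18 h. Supernatant SEAP was read with QuantiBlue substrate at 620-645 nm. Results are expressed as fold NF-κB activity over PBS control.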

[5] = target: T1, Toll-like receptor 9 (Homo sapiens); assay: Induction of TLR9-mediated immune stimulation in human PBMC assessed as MIP1beta production at 2 ug/ml after 24 hrs by luminex multiplex assay (RVb = 0.03 +/- 0.02 ng/ml)
[6] = target: T1, Toll-like receptor 9 (Homo sapiens); assay: Induction of TLR9-mediated immune stimulation in human PBMC assessed as IL1Ralpha production at 10 ug/ml after 24 hrs by luminex multiplex assay (RVb = 0.12 +/- 0.03 ng/ml)
[7] = target: T1, Toll-like receptor 9 (Homo sapiens); assay: Induction of TLR9-mediated immune stimulation in human PBMC assessed as IL1Ralpha production at 2 ug/ml after 24 hrs by luminex multiplex assay (RVb = 0.12 +/- 0.03 ng/ml)
[8] = target: T1, Toll-like receptor 9 (Homo sapiens); assay: Induction of TLR9-mediated immune stimulation in human PBMC assessed as IL2R production at 10 ug/ml after 24 hrs by luminex multiplex assay (RVb = 0.02 +/- 0.01 ng/ml)
[9] = target: T1, Toll-like receptor 9 (Homo sapiens); assay: Induction of TLR9-mediated immune stimulation in human PBMC assessed as IL12 production at 2 ug/ml after 24 hrs by luminex multiplex assay (RVb = 0.00 ng/ml)
[10] = target: T1, Toll-like receptor 9 (Homo sapiens); assay: Induction of TLR9-mediated immune stimulation in human PBMC assessed as RANTES production at 2 ug/ml after 24 hrs by luminex multiplex assay (RVb = 0.05 +/- 0.04 ng/ml)

In the case of `Cc1cn([C@H]2C[C@H](OCC(O)COP(=O)(S)O[C@H]3C[C@H](n4cc(C)c(=O)[nH]c4=O)O[C@@H]3COP(=O)(S)O[C@H]3[C@@H](O)[C@H](n4ccc(N)nc4=O)O[C@@H]3COP(=O)(S)O[C@H]3C[C@H](n4cc(C)c(=O)[nH]c4=O)O[C@@H]3COP(=O)(S)O[C@H]3C[C@H](n4cc(C)c(=O)[nH]c4=O)O[C@@H]3COP(=O)(S)O[C@H]3C[C@H](n4ccc5c(=O)[nH]c(N)nc54)O[C@@H]3COP(=O)(S)O[C@H]3[C@@H](O)[C@H](n4ccc(N)nc4=O)O[C@@H]3COP(=O)(S)O[C@H]3C[C@H](n4cc(C)c(=O)[nH]c4=O)O[C@@H]3COP(=O)(S)O[C@H]3[C@@H](O)[C@H](n4cnc5c(=O)[nH]c(N)nc54)O[C@@H]3COP(=O)(S)O[C@H]3C[C@H](n4cc(C)c(=O)[nH]c4=O)O[C@@H]3COP(=O)(S)O[C@H]3[C@@H](O)[C@H](n4ccc(N)nc4=O)O[C@@H]3COP(=O)(S)O[C@H]3C[C@H](n4cc(C)c(=O)[nH]c4=O)O[C@@H]3CO)[C@@H](COP(=O)(S)O[C@H]3[C@@H](O)[C@H](n4ccc(N)nc4=O)O[C@@H]3COP(=O)(S)O[C@H]3C[C@H](n4cc(C)c(=O)[nH]c4=O)O[C@@H]3COP(=O)(S)O[C@H]3C[C@H](n4cc(C)c(=O)[nH]c4=O)O[C@@H]3COP(=O)(S)O[C@H]3C[C@H](n4ccc5c(=O)[nH]c(N)nc54)O[C@@H]3COP(=O)(S)O[C@H]3[C@@H](O)[C@H](n4ccc(N)nc4=O)O[C@@H]3COP(=O)(S)O[C@H]3C[C@H](n4cc(C)c(=O)[nH]c4=O)O[C@@H]3COP(=O)(S)O[C@H]3[C@@H](O)[C@H](n4cnc5c(=O)[nH]c(N)nc54)O[C@@H]3COP(=O)(S)O[C@H]3C[C@H](n4cc(C)c(=O)[nH]c4=O)O[C@@H]3COP(=O)(S)O[C@H]3[C@@H](O)[C@H](n4ccc(N)nc4=O)O[C@@H]3COP(=O)(S)O[C@H]3C[C@H](n4cc(C)c(=O)[nH]c4=O)O[C@@H]3CO)O2)c(=O)[nH]c1=O` (some centres undefined), the Activity [1] was 1.67 ng/mL, the Activity [2] was 0.46 ng/mL and the Activity [3] was 0.06 ng/mL. For the same molecule, the Activity [4] was “Dose-dependent effect”, the Activity [5] was 0.11 ng/mL and the Activity [6] was 81.7 ng/mL. It also gave an Activity [7] of 13 ng/mL, an Activity [8] of 0.19 ng/mL and an Activity [9] of 0.14 ng/mL. It also gave an Activity [10] of 0.29 ng/mL.

In the case of `Cc1cn([C@H]2C[C@H](OCC(O)COP(=O)(S)O[C@H]3C[C@H](n4cc(C)c(=O)[nH]c4=O)O[C@@H]3COP(=O)(S)O[C@H]3[C@@H](O)[C@H](n4ccc(N)nc4=O)O[C@@H]3COP(=O)(S)O[C@H]3[C@@H](O)[C@H](n4cnc5c(N)ncnc54)O[C@@H]3COP(=O)(S)O[C@H]3[C@@H](O)[C@H](n4cnc5c(N)ncnc54)O[C@@H]3COP(=O)(S)O[C@H]3[C@@H](O)[C@H](n4ccc(N)nc4=O)O[C@@H]3COP(=O)(S)O[C@H]3[C@@H](O)[C@H](n4ccc(N)nc4=O)O[C@@H]3COP(=O)(S)O[C@H]3[C@@H](O)[C@H](n4cnc5c(N)ncnc54)O[C@@H]3COP(=O)(S)O[C@H]3[C@@H](O)[C@H](n4ccc(N)nc4=O)O[C@@H]3COP(=O)(S)O[C@H]3[C@@H](O)[C@H](n4cnc5c(N)ncnc54)O[C@@H]3COP(=O)(S)O[C@H]3[C@@H](O)[C@H](n4ccc(N)nc4=O)O[C@@H]3COP(=O)(S)O[C@H]3[C@@H](O)[C@H](n4cnc5c(N)ncnc54)O[C@@H]3CO)[C@@H](COP(=O)(S)O[C@H]3[C@@H](O)[C@H](n4ccc(N)nc4=O)O[C@@H]3COP(=O)(S)O[C@H]3[C@@H](O)[C@H](n4cnc5c(N)ncnc54)O[C@@H]3COP(=O)(S)O[C@H]3[C@@H](O)[C@H](n4cnc5c(N)ncnc54)O[C@@H]3COP(=O)(S)O[C@H]3[C@@H](O)[C@H](n4ccc(N)nc4=O)O[C@@H]3COP(=O)(S)O[C@H]3[C@@H](O)[C@H](n4ccc(N)nc4=O)O[C@@H]3COP(=O)(S)O[C@H]3[C@@H](O)[C@H](n4cnc5c(N)ncnc54)O[C@@H]3COP(=O)(S)O[C@H]3[C@@H](O)[C@H](n4ccc(N)nc4=O)O[C@@H]3COP(=O)(S)O[C@H]3[C@@H](O)[C@H](n4cnc5c(N)ncnc54)O[C@@H]3COP(=O)(S)O[C@H]3[C@@H](O)[C@H](n4ccc(N)nc4=O)O[C@@H]3COP(=O)(S)O[C@H]3[C@@H](O)[C@H](n4cnc5c(N)ncnc54)O[C@@H]3CO)O2)c(=O)[nH]c1=O` (some centres undefined), the Activity [1] was 0.52 ng/mL, the Activity [2] was 0.2 ng/mL and the Activity [3] was 0.06 ng/mL. It also gave an Activity [5] of 0.07 ng/mL, an Activity [6] of 33.8 ng/mL and an Activity [7] of 5.47 ng/mL. For the same molecule, the Activity [8] was 0.07 ng/mL, the Activity [9] was 0.03 ng/mL and the Activity [10] was 0.16 ng/mL.
